Assay results from PMC2726660 (Archives of biochemistry and biophysics, 2009).
Where two headings read alike, the source gives them in different places. Blank lines part the entries; values can stand above or below the compound they belong to.

How the values were obtained:
[1] = system: purified bovine brain tubulin; experiment: Electron microscopy of polymer morphology; assay type: biochemical; conditions: 10 μM compound, 10 μM tubulin, 0.75 M glutamate, 30 min at 30 °C
Summary of the method: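 Purified bovine brain tubulin with microtubule-associated proteins removed, at 10 μM, in 0.75 M monosodium glutamate (stock pH 6.6), 10 μM GTP and 4% DMSO. Test compound at 10 μM, with a no-addition control. After 30 min at 30 °C, aliquots were put on carbon-coated Formvar copper grids and stained with 5-10 drops of 1% uranyl acetate. Excess stain was wicked off and grids examined by TEM.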

[2] = cited from earlier work
[3] = system: MCF-7 human breast carcinoma cells; experiment: Growth of human breast carcinoma MCF-7 cells; assay type: cell-based; conditions: for IC50: read-out: Inhibition of cell growth IC50 (μM) ± S. D., MCF-7 cells, 48 h, sulforhodamine B
Summary of the method: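 MCF-7 cells from the NCI drug screening group, grown in RPMI with 10% heat-treated fetal bovine serum. About 5,000 cells per well seeded, adhered overnight, then exposed to test compound for 48 h at 37 °C in humidified 5% CO2; final DMSO 0.5% (v/v). Growth read as cellular protein by sulforhodamine B staining. IC50 is 50% growth inhibition.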

tubulin [4] = experiment: Binding of radiolabeled colchicine to tubulin; design: species or system bovine
preformed microtubules = experiment: Binding of radiolabeled paclitaxel to preformed microtubules; conditions: unpublished data
[5] = system: purified bovine brain tubulin; experiment: Turbidimetric tubulin assembly assay in glutamate; assay type: biochemical
cultured cells = experiment: Microtubule bundle formation in cultured cells; assay type: cell-based; conditions: synthetic compound
tubulin [6] = experiment: Binding of [3H]vinblastine to tubulin; conditions: authors' attempt to reproduce ref 3
tubulin [7] = conditions: cited from earlier work
[8] = system: purified bovine brain tubulin; experiment: Centrifugal assay for spiral formation; assay type: biochemical; conditions: threshold EC50 < 100 μM
Summary of the method: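 Purified bovine brain tubulin (MAP-free) at 10 μM in 0.75 M monosodium glutamate (stock pH 6.6), 10 μM GTP, 4% (v/v) DMSO as compound solvent. Incubated 20 min at 30 °C, then centrifuged 15 min at room temperature (about 20 °C). Lowry protein measured in supernatant and in uncentrifuged mixture. EC50 is the concentration removing 50% of tubulin from the supernatant versus no-compound reactions.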

Compound: CC[C@]1(O)C[C@@H]2CN(CCc3c([nH]c4ccccc34)[C@@](C(=O)OC)(c3cc4c(cc3OC)N(C)[C@H]3[C@@](O)(C(=O)OC)[C@H](OC(C)=O)[C@]5(CC)C=CCN6CC[C@]43[C@@H]65)C2)C1 [vinblastine]
morphology of polymer formed in glutamate with 10 μM GTP [1]: typical tight spirals

Compound: (+)-rhazinilam
activity of the enantiomer, in words [2]: inactive

Compound: CC12CCCn3ccc(c31)-c1ccccc1NC(=O)CC2 (stereo not shown) [Compound 5]
IC50 [3]: 3.8 ± 1 µM

Further lines, with some results ahead:

IC50 [3]: 0.97 ± 0.3 µM | inhibition of the binding of radiolabeled colchicine to tubulin (tubulin [4]): no inhibitory effect | inhibition of the binding of radiolabeled paclitaxel to preformed microtubules (preformed microtubules): no inhibitory effect | inhibition of the binding of [3H]vinblastine to tubulin (tubulin [6]): unable to reproduce this result
Compound: (−)-rhazinilam
disassembly of polymer at 0 °C ([5]; 20 μM compound + 0.4 mM GTP, 0.75 M glutamate (Fig. 5, curve 4)): little disassembly | disassembly of polymer at 0 °C ([5]; 20 μM compound, no GTP, 0.75 M glutamate (Fig. 5, curve 2)): disassembled slowly in the cold | concentration at end of the inhibitory effect on tubulin assembly ([5]; 0.8 M glutamate, 0.4 mM GTP, 10 μM tubulin (Fig. 2, curve 4)): 3 µM | concentration at onset of spiral induction ([5]; 0.8 M glutamate, 0.4 mM GTP, 10 μM tubulin (Fig. 2, curve 5)): 4 µM | effect on microtubules in cultured cells (cultured cells): formation of extensive bundled microtubules | inhibition of the binding of [3H]vinblastine to tubulin (tubulin [7]): inhibited the binding

IC50 [3]: 1.8 ± 0.7 µM
Compound: (±)-rhazinilam
activity in the tubulin-based (spiralization) assay, in words [8]: approximately half as active as (−)-rhazinilam | activity in the cell-based (MCF-7) assay, in words ([3]; threshold IC50 < 10 μM): approximately half as active as (−)-rhazinilam
